Test results as given in ChEMBL document CHEMBL1255469, “In vitro activity of a new isothiazoloquinolone, ACH-702, against Mycobacterium tuberculosis and other mycobacteria” (2010).
In brackets after ≈: the same amount, converted by molar mass.

Tests used:
[1] = test system: Mycobacterium tuberculosis; assay: Antimicrobial activity against isoniazid and rifampin-resistant Mycobacterium tuberculosis clinical isolates after 7 days by broth microdilution assay; assay type: functional; settings: 168 h
In short: (§1)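 Alamar Blue broth microdilution in 7H9GC broth (Middlebrook 7H9 base, glycerol, Casitone, 10% OADC). Drug stock 1 mg/ml in 100% DMSO, diluted in broth to a final 0.03 to 8 μg/ml. M. tuberculosis H37Rv served as the susceptible-strain control. Isoniazid and rifampin resistance was assigned beforehand by the proportion method.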

[2] = test system: Mycobacterium tuberculosis; assay: Antimicrobial activity against isoniazid or rifampin-resistant Mycobacterium tuberculosis clinical isolates after 7 days by broth microdilution assay; assay type: functional; settings: 168 h; in short: as §1

Compound: COc1c(N2CC[C@@H](C(C)(C)N)C2)c(F)cc2c(=O)c3c(=O)[nH]sc3n(C3CC3)c12
- MIC50 [1]: 0.06 µg/mL (≈ 0.139 µM)
- MIC90 [1]: 0.12 µg/mL (≈ 0.277 µM)
- MIC50 [2]: 0.12 µg/mL (≈ 0.277 µM)
- MIC90 [2]: 0.12 µg/mL (≈ 0.277 µM)
